In ChEMBL document CHEMBL1133666, “Esterase-sensitive nitric oxide donors of the diazeniumdiolate family: in vitro antileukemic activity” (J Med Chem, 2000):

Legend:
[1] = system: HL-60; test: Inhibitory activity towards HL-60 cells at 72 hours; type: functional, cell-based; conditions: Homo sapiens, HL-60, 72 h
How it was run: (§1)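 Leukemia cells seeded at 150 000 cells/mL in RPMI-1640 with 10% FBS, 37 °C, 5% CO₂, 1 mL per well. NO donors added at culture initiation. Cells harvested at 72 h and washed twice in PBS. Viable cells counted by Trypan blue exclusion. IC50 calculated from the concentration–growth curve. Means ± SEM of at least three separate experiments.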

[2] = system: U-937; test: Within 24 hr at initial concentrations of 50 uM, apoptosis induction was evaluated in U937 cells; type: functional
How it was run: (§2)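 Cells grown at 150 000 cells/mL in RPMI-1640 with 10% FBS, 37 °C, 5% CO₂, with compound added at culture start and read at 24 h. Cells washed in PBS and lysed in 0.2% NP40/5% BSA in PBS with propidium iodide and RNase A. Flow cytometry scored the low-DNA-content (apoptotic) fraction as percent of cells. Means ± SEM of ≥3 experiments.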

[3] = system: HL-60; test: Within 24 hr at initial concentrations of 50 uM, apoptosis induction was evaluated in HL-60 cells; type: functional; how it was run: as §2
[4] = system: U-937; test: Inhibitory activity towards U937 cells at 72 hours; type: functional, cell-based; conditions: Homo sapiens, U-937, 72 h; how it was run: as §1
[5] = system: HL-60; test: Inhibitory activity towards HL-60 cells at concentration of 100 uM; type: functional; conditions: Homo sapiens; how it was run: as §1
[6] = system: U-937; test: Inhibitory activity towards U937 cells at concentration of 100 uM; type: functional; conditions: Homo sapiens; how it was run: as §1

IC50 [1] [µM] | IC50 [4] [µM] | SMILES | Apoptosis induction [2] [%] | Apoptosis induction [3] [%] | inhibition at 100 µM [5] [%] | inhibition at 100 µM [6] [%]
> 600 |  | [O-]/[N+](=N\O)N1CCCC1 |  |  |  | 
> 600 |  | CCN(CC)/[N+]([O-])=N/O |  |  |  | 
6.4 | 53 | CC(=O)OCO/N=[N+](\[O-])N1CCCC1 | 40 | 57 |  | 
8.3 | 53 | CCN(CC)/[N+]([O-])=N/OCOC(C)=O | 35 | 50 |  | 
 |  | CCN(CC)/[N+]([O-])=N/OCCSC(C)=O |  |  | 90 | 48
